ChEMBL document CHEMBL1156597, “Structure-activity relationship of kahalalide F synthetic analogues” (J Med Chem, 2008)

Tests used:
DU-145 = assay: Cytotoxicity against human DU145 cells after 48 hrs by SRB assay; assay type: functional, cell-based; conditions: Homo sapiens, DU-145, 48 h; for CC50: read-out: LC50 (the source's name)
Method in brief: (§1)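 Cells grown in RPMI 1640 with 10% FBS and penicillin/streptomycin at 37 °C and 5% CO₂, trypsinized, then seeded at 5 × 10³/well. After 18 h drug-free attachment, samples in DMSO/EtOH/PBS (0.5:0.5:99) were added for 48 h continuous exposure. Cells were fixed with cold TCA (1 h, 4 °C) and stained with SRB (10 min). Tris-solubilized stain read at 490 nm. Triplicate wells, mean ± SD; GI₅₀ derived.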

LNCaP = assay: Cytotoxicity against human LNcaP cells after 48 hrs by SRB assay; assay type: functional; conditions: for CC50: read-out: LC50 (the source's name); method in brief: as §1
[1] = Cytotoxicity against human IGROV cells after 48 hrs by SRB assay; assay type: functional; conditions: for CC50: read-out: LC50 (the source's name); method in brief: as §1
[2] = Cytotoxicity against human IGROV-ET cells after 48 hrs by SRB assay; assay type: functional; conditions: for CC50: read-out: LC50 (the source's name); method in brief: as §1
SK-BR-3 = assay: Cytotoxicity against human SKBR3 cells after 48 hrs by SRB assay; assay type: functional; conditions: SK-BR-3, 48 h; for CC50: read-out: LC50 (the source's name); method in brief: as §1
SK-MEL-28 = assay: Cytotoxicity against human SK-MEL-28 cells after 48 hrs by SRB assay; assay type: functional, cell-based; conditions: Homo sapiens, SK-MEL-28, 48 h; for CC50: read-out: LC50 (the source's name); method in brief: as §1
A549 = assay: Cytotoxicity against human A549 cells after 48 hrs by SRB assay; assay type: functional, cell-based; conditions: Homo sapiens, A549, 48 h; method in brief: as §1
K562 = assay: Cytotoxicity against human K562 cells after 48 hrs by SRB assay; assay type: functional; conditions: K562, 48 h; for CC50: read-out: LC50 (the source's name); method in brief: as §1
PANC-1 = assay: Cytotoxicity against human PANC1 cells after 48 hrs by SRB assay; assay type: functional; conditions: PANC-1, 48 h; for CC50: read-out: LC50 (the source's name); method in brief: as §1
HT-29 = assay: Cytotoxicity against human HT29 cells after 48 hrs by SRB assay; assay type: functional, cell-based; conditions: Homo sapiens, HT-29, 48 h; for CC50: read-out: LC50 (the source's name); method in brief: as §1
LoVo [3] = assay: Cytotoxicity against human LoVo cells after 48 hrs by SRB assay; assay type: functional; conditions: for CC50: read-out: LC50 (the source's name)
LoVo [4] = assay: Cytotoxicity against human doxorubicin resistant LoVo cells after 48 hrs by SRB assay; assay type: functional; conditions: for CC50: read-out: LC50 (the source's name); method in brief: as §1
HeLa = assay: Cytotoxicity against human HeLa cells after 48 hrs by SRB assay; assay type: functional; conditions: for CC50: read-out: LC50 (the source's name); method in brief: as §1
[5] = Cytotoxicity against human HeLa-APL cells after 48 hrs by SRB assay; assay type: functional; method in brief: as §1

Structure (SMILES) | GI50 (DU-145) [nM] | GI50 (DU-145; read-out: GI50) [nM] | CC50 (DU-145) [nM] | GI50 (LNCaP) [nM] | TGI (LNCaP) [nM] | CC50 (LNCaP) [nM] | GI50 [1] [nM] | GI50 ([1]; read-out: GI50) [nM] | CC50 [1] [nM] | GI50 [2] [nM] | GI50 ([2]; read-out: GI50) [nM] | CC50 [2] [nM] | GI50 (SK-BR-3; read-out: GI50) [nM] | CC50 (SK-BR-3) [nM] | GI50 (SK-MEL-28) [nM] | GI50 (SK-MEL-28; read-out: GI50) [nM] | CC50 (SK-MEL-28) [nM] | GI50 (A549) [nM] | LC50 (A549) [nM] | GI50 (A549; read-out: GI50) [nM] | other results
C/C=C1\NC(=O)[C@H](Cc2ccccc2)NC(=O)[C@@H](CCC2CCCCC2)NC(=O)[C@@H](CCC2CCCCC2)NC(=O)[C@H](NC(=O)[C@@H](CCC2CCCCC2)NC(=O)[C@H](CCCN)NC(=O)[C@H]2CCCN2C(=O)[C@H](NC(=O)[C@@H](NC(=O)[C@@H](NC(=O)[C@H](NC(=O)CCCC(C)C)C(C)C)[C@@H](C)O)C(C)C)C(C)C)[C@H](C)OC(=O)[C@H](C(C)C)NC1=O | 125 | 148 | 104 | 304 | 415 | 633 | 139 | 214 | 161 | 227 | 255 | 55 | 249 | 87.8 | 159 | 174 | 144 | 173 | 222 | 161 | TGI (SK-BR-3): 201 nM; GI50 (K562): 363 nM; TGI (K562): 630 nM; CC50 (K562): 980 nM; GI50 (PANC-1): 1320 nM; TGI (PANC-1): 1380 nM; CC50 (PANC-1): 1450 nM; GI50 (HT-29): 359 nM; TGI (HT-29): 339 nM; CC50 (HT-29): 320 nM; GI50 (LoVo [3]): 282 nM; TGI (LoVo [3]): 274 nM; CC50 (LoVo [3]): 264 nM; CC50 (LoVo [4]): 27.4 nM; GI50 (HeLa): 255 nM; TGI (HeLa): 361 nM; CC50 (HeLa): 586 nM; GI50 [5]: 233 nM; LC50 (concentration giving 50% net cell kill) [5]: 573 nM; TGI [5]: 3400 nM
C/C=C1\NC(=O)[C@H](Cc2ccccc2)NC(=O)[C@@H](C(C)C)NC(=O)[C@@H]([C@H](C)CC)NC(=O)[C@H](NC(=O)[C@H](NC(=O)[C@H](CCCN)NC(=O)[C@H]2CCCN2C(=O)[C@H](NC(=O)[C@@H](NC(=O)[C@@H](NC(=O)[C@H](NC(=O)CC[C@@H](C)[C@H]2CC[C@H]3[C@@H]4CC[C@@H]5C[C@H](OC(=O)C(F)(F)F)CC[C@]5(C)[C@H]4CC[C@]23C)C(C)C)[C@@H](C)OC(=O)C(F)(F)F)C(C)C)C(C)C)[C@H](C)CC)[C@H](C)OC(=O)[C@H](C(C)C)NC1=O | 683 | 698 | 663 | 729 | 783 | 838 | 384 | 405 | 317 | 700 | 638 | 2030 | 78.4 | 185 | 158 | 201 | 124 | 890 | 835 | 946 | TGI (SK-BR-3): 116 nM; GI50 (K562): 1070 nM; TGI (K562): 857 nM; CC50 (K562): 1220 nM; GI50 (PANC-1): 1660 nM; TGI (PANC-1): 1370 nM; CC50 (PANC-1): 1370 nM; GI50 (HT-29): 463 nM; TGI (HT-29): 479 nM; CC50 (HT-29): 921 nM; GI50 (LoVo [3]): 285 nM; TGI (LoVo [3]): 337 nM; CC50 (LoVo [3]): 614 nM; GI50 (LoVo [4]): 336 nM; TGI (LoVo [4]): 381 nM; CC50 (LoVo [4]): 2110 nM; CC50 (HeLa): 789 nM; LC50 (concentration giving 50% net cell kill) [5]: 710 nM
C/C=C1\NC(=O)[C@H](Cc2ccccc2)NC(=O)[C@@H](C(C)C)NC(=O)[C@@H]([C@H](C)CC)NC(=O)[C@H](NC(=O)[C@H](NC(=O)[C@H](CCCN)NC(=O)[C@H]2CCCN2C(=O)[C@H](NC(=O)[C@@H](NC(=O)[C@@H](NC(=O)[C@H](NC(=O)CCCCCCCCCCCCCCC)C(C)C)[C@@H](C)O)C(C)C)C(C)C)[C@H](C)CC)[C@H](C)OC(=O)[C@H](C(C)C)NC1=O | 126 | 145 | 111 | 129 | 118 | 107 | 92.6 | 191 | 62.2 | 140 | 345 | 79.1 | 43.9 | 36 | 123 | 138 | 110 | 126 | 117 | 1370 | GI50 (SK-BR-3): 39.8 nM; GI50 (K562): 124 nM; TGI (K562): 314 nM; CC50 (K562): 703 nM; GI50 (PANC-1): 203 nM; TGI (PANC-1): 1370 nM; CC50 (PANC-1): 1300 nM; CC50 (HT-29): 72.7 nM; GI50 (LoVo [3]): 300 nM; TGI (LoVo [3]): 293 nM; CC50 (LoVo [3]): 286 nM; GI50 (LoVo [4]): 264 nM; TGI (LoVo [4]): 262 nM; CC50 (LoVo [4]): 258 nM; CC50 (HeLa): 151 nM; GI50 [5]: 326 nM; LC50 (concentration giving 50% net cell kill) [5]: 513 nM; TGI [5]: 479 nM
